Experimental data published in ChEMBL document CHEMBL1275479, “Pharmacokinetics of miltefosine in Old World cutaneous leishmaniasis patients” (Antimicrob Agents Chemother, 2008).

How the values were obtained:
Homo sapiens [1] = assay: Hepatotoxicity in patient with cutaneous leishmaniasis assessed as mild elevation of aspartate aminotransferase at […], po three times a day for 28 days; format: toxicity, organism-based; design: route oral; settings: in vivo, 672 h
Homo sapiens [2] = assay: Hepatotoxicity in patient with cutaneous leishmaniasis assessed as mild elevation of alanine aminotransferase at […], po three times a day for 28 days; format: toxicity, organism-based; design: route oral; settings: in vivo, 672 h
Homo sapiens [3] = assay: Toxicity in patient with cutaneous leishmaniasis assessed as mild to moderate fatigue at […], po three times a day for 28 days; format: organism-based; design: route oral; settings: in vivo, 672 h
Homo sapiens [4] = assay: Toxicity in patient with cutaneous leishmaniasis assessed as mild to moderate gastrointestinal side-effect at […], po three times a day for 28 days; format: organism-based; design: route oral; settings: in vivo, 672 h
Homo sapiens [5] = assay: Plasma concentration in patient with cutaneous leishmaniasis at […], po three times a day measured after 22 to 28 days by LC-MS/MS assay; format: ADME, organism-based; design: route oral; settings: in vivo
Outline: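 31 cutaneous leishmaniasis patients given miltefosine 150 mg/day for 28 days. Venous EDTA blood was spun at about 23,100 × g, 4°C, 15 min, and plasma stored at ≤−20°C. Analysis was solid-phase extraction of 250 μl plasma, then isocratic C18 LC-MS/MS; range 4–2,000 ng/ml, higher samples diluted in blank plasma. Sampling windows: days 178–202, days 22–28.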

[6] = Terminal half life in patient with leishmaniasis at […], po three times a day for 28 days by LC-MS/MS assay; format: ADME, organism-based; design: route oral; settings: human, in vivo
Outline: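 Population pharmacokinetic fit in NONMEM of 382 plasma concentrations (LC-MS/MS, LLOQ 4 ng/ml) from 31 patients on 150 mg/day for 28 days, sampled up to day 202. Nested models were compared by objective function with the log likelihood ratio test and checked with observed-versus-predicted and conditional weighted residual plots; a two-compartment model was used for the terminal half-life.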

[7] = Cmax in serum of patient with cutaneous leishmaniasis at 2.5 mg/kg, po once a day for 23 days by LC-MS/MS assay; format: ADME, organism-based; design: dose 2.5 mg/kg, route oral; settings: human
[8] = Terminal half life in patient with cutaneous leishmaniasis at 2.5 mg/kg, po once a day measured after 6 to 8 days by LC-MS/MS assay; format: ADME, organism-based; design: dose 2.5 mg/kg, route oral; settings: human, in vivo
Homo sapiens [9] = assay: Renal toxicity in patient with cutaneous leishmaniasis assessed as mild elevation of creatinine at […], po three times a day for 28 days; format: organism-based; design: route oral; settings: in vivo, 672 h
Homo sapiens [10] = organism: Homo sapiens; assay: Plasma concentration in patient with cutaneous leishmaniasis measured after 178 to 202 days by LC-MS/MS assay; settings: in vivo

## CCCCCCCCCCCCCCCCOP(=O)([O-])OCC[N+](C)(C)C [MILTEFOSINE]
Homo sapiens [1]
  Activity: Toxic
Homo sapiens [2]
  Activity: Toxic
Homo sapiens [3]
  Activity: Toxic
Homo sapiens [4]
  Activity: Toxic
Homo sapiens [5]
  Activity: 30800 ng/mL
[6]
  half-life: 30.9 days
[7]
  Cmax: 70 µg/mL
[8]
  half-life: 6.25 days
Homo sapiens [9]
  Activity: Toxic
Homo sapiens [10]
  Activity: 17.5 ng/mL
